NadD inh = NadD (S. aureus) enzyme inhibition; inhibition, % at 20 µM; AID 602399; purified NadD enzyme, colorimetric absorbance read-out; hit rate 0.78% among 360,000; in the data active = inhibition above about 26%
Beta2AR agonist = human beta-2 adrenergic receptor agonism by FAP | Am2.2-beta2AR cells, FAP receptor internalization, flow cytometry | AID 504454 | response, % (no concentration beside the values) | hit rate 0.43% among 340,000 | P07550;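 active = response above a set limit, near 3 SD of response in nonfluorescent compounds, cut at about 42% in these data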
Target sequence (P07550 whole entry, looked up): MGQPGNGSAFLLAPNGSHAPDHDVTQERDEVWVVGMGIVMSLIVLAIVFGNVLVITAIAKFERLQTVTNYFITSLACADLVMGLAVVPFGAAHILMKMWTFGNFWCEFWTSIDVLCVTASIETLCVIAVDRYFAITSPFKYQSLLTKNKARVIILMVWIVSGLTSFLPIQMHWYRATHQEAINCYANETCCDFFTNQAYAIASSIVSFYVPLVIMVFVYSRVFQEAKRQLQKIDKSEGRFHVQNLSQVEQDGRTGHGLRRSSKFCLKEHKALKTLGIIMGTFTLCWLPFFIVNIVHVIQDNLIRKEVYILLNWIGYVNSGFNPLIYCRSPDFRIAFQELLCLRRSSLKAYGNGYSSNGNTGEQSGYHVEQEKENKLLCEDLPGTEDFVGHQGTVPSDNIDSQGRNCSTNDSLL
SENP1 inh = SENP1 (human) catalytic domain inhibition. Q9P0U3. hit rate 0.21% among 360,000. AID 624204. inhibition, % at 10 µM. recombinant SENP1 catalytic domain, CyPet-SUMO1-YPet FRET cleavage;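 active = inhibition at least 30% at 10 µM, raw YFP signal under a set limit, fluorescence ratio 0.5 to 1.5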;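 also: 0% = enzyme with DMSO and 100% = no enzyme wells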
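Test system: human SENP1 catalytic domain; medium: Tris pH 8 buffer plus EDTA, NaCl, BME, BSA, NP40, catalase; incubation: 50 min reaction at room temperature; technique: FRET, CFP and YFP emission; controls: no-enzyme low control and enzyme-plus-DMSO high control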
ABHD5 PLIN5 PPI = ABHD5-PLIN5 protein interaction inhibition | AID 602281 | inhibition, % at 4 µM | hit rate 0.78% among 360,000 | Split G. princeps luciferase complementation, luminescence, 4 h;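 active = inhibition above the mean inhibition across every tested compound plus 3 SD, cut at about 22% in these data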;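 also: 0% = DMSO only wells and the 100% control is not disclosed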
GRK2 inh = human GRK2 inhibition via aptamer displacement; P25098; bead flow cytometry, FAM-aptamer displacement from GRK2; inhibition of aptamer binding, % at 10 µM; hit rate 0.59% among 330,000;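 active = inhibition of aptamer binding above 40%, roughly 3 SD of noise, on plates passing a quality check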;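 also: median bead fluorescence of bound FAM aptamer so fluorescent compounds give negative values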
NadD conf = NadD (S. aureus) inhibition, single concentration confirmation. shares compounds with NadD inh. purified S. aureus NadD, colorimetric enzyme assay. inhibition, % at 20 µM. hit rate 13% among 2,000. AID 624309; in the data active = inhibition mostly above about 42%, no sharp cut-off; inactive = mostly below about 42%
An asterisk follows results filed as active; / = not tested or not shown. Compounds with a hit are over-represented: about 2.5% of the library has one in this group of screens.

SMILES	NadD inh	Beta2AR agonist	SENP1 inh	ABHD5 PLIN5 PPI	GRK2 inh	NadD conf
Cc1cc(-n2c(SCC(=O)Nc3ccc(Br)cc3)nc3n[nH]c(C)c3c2=N)ccc1Cl	32*	2	2	-4	0	10
COc1ccc(-c2cc(C)no2)cc1S(=O)(=O)N1CC(=O)Nc2ccccc21	-7	14	-6	11	3	/
O/N=C/Cc1[nH]c2ccccc2c1-c1ccccc1	-5	14	-3	-5	3	/
CCCOc1cccc(C(=O)Nc2cccc(NC(=O)c3ccco3)c2)c1	-9	-1	-5	-1	4	/
c1ccc(-c2ccc(C3=Nn4c(nnc4-c4cc(-c5ccccc5)n[nH]4)SC3)cc2)cc1	44*	-7	2	-3	10	5
CN(CCCC(=O)NCc1ccc2c(c1)OCO2)S(=O)(=O)c1ccc([N+](=O)[O-])cc1	-11	-9	0	0	2	/
CCOc1ccc(S(=O)(=O)N(CC(=O)N/N=C/c2ccc(-c3ccc([N+](=O)[O-])cc3)o2)c2ccccc2)cc1	41*	-4	-18	1	17	13
N#Cc1c(SCC(=O)Nc2nc3ccc(Br)cc3s2)sc2c(O)cc(=O)[nH]c12	41*	12	-82	-5	10	39
COc1ccccc1-c1nnc(SCC(=O)NC2CCCCC2)n1C	-6	6	1	7	0	/
C[C@H](NC(=O)c1ccccc1)C(=O)N1CCN(c2ccccc2)CC1	1	-7	-1	-1	0	/
Cc1cc(NS(=O)(=O)c2ccc(NC(=O)c3ccc(F)cc3)cc2)nc(C)n1	-5	1	0	5	5	/
O=C(Nc1cccc(-c2csc(Nc3ccccc3)n2)c1)c1cc([N+](=O)[O-])cc(C(F)(F)F)c1	37*	1	0	-7	3	9
C=CCn1c(C)cc(-c2csc(NC(=O)C3CCN(c4ncnc5sc(C)c(C)c45)CC3)n2)c1C	32*	8	-16	-5	/	27
N#C/C(=C\c1coc2ccccc2c1=O)C(N)=S	22	3	-14	-6	2	/
Cn1c(SCC(=O)NC2CCS(=O)(=O)C2)nc2ccccc21 (stereo not drawn)	-3	4	0	3	0	/
O=C(Nc1ccccc1)c1nc[nH]c1C(=O)NCCN(CCNC(=O)c1[nH]cnc1C(=O)Nc1ccccc1)CCNC(=O)c1[nH]cnc1C(=O)Nc1ccccc1	57*	-1	0	-8	0	4
Cc1cccc(N(C(=O)c2csnn2)C(C(=O)NC2CCCCC2)c2ccncc2)c1 (stereo not drawn)	6	2	1	3	0	/
CCc1ccc(NC(=O)/C(C#N)=C/c2cc3ccc(C)cc3nc2N2CCOCC2)cc1	19	7	30	-5	0	/
O=C(N/N=C\c1ccc(-c2ccccc2[N+](=O)[O-])o1)C1COc2cc3ccccc3cc2O1 (stereo not drawn)	42*	4	-6	-63	4	46
CCOc1ccc(-c2csc(/C(C#N)=C\c3ccc(O)c([N+](=O)[O-])c3)n2)cc1	48*	27	16	-5	0	16
Cc1ccc(N2C(=O)CC(N(CCc3ccccc3)C(=S)Nc3ccc(N(C)C)cc3)C2=O)cc1 (stereo not drawn)	37*	-3	0	8	5	35*
Cc1ccccc1CN1C(=O)C(C)Sc2ccc(-c3ccco3)cc21 (stereo not drawn)	43*	/	-7	13	/	50*
Cc1ccc([N+](=O)[O-])cc1S(=O)(=O)Nc1cccc(-c2ccc(N3CCCC3)nn2)c1	44*	-9	3	-4	2	55*
Cc1c(C(=O)OC/C(O)=C(\C#N)c2nc3ccccc3[nH]2)oc2ccc(Br)cc12	43*	-12	-71	3	1	4
Cc1ccc(NC(=O)Nc2nc3ccccc3s2)cc1NC(=O)Nc1nc2ccccc2s1	28*	14	0	-2	0	8
O=C(O)CC/C(=C\c1cccc(NC(=O)c2ccccc2Cl)c1)c1nc2ccccc2s1	30*	6	-11	5	0	38
CCOC(=O)c1sc(NC(=O)c2cc(-c3ccccc3C)nc3ccccc23)c(C#N)c1C	48*	23	20	-4	7	29
O=C(Nc1ccc(Cl)cc1)c1nc[nH]c1C(=O)NCCN(CCNC(=O)c1[nH]cnc1C(=O)Nc1ccc(Cl)cc1)CCNC(=O)c1[nH]cnc1C(=O)Nc1ccc(Cl)cc1	57*	-6	4	4	2	3
